Consider four substances from ChEMBL document CHEMBL4350958, “Rational Design of Short Peptide Variants by Using Kunitzin-RE, an Amphibian-Derived Bioactivity Peptide, for Acquired Potent Broad-Spectrum Antimicrobial and Improved Therapeutic Potential of Commensalism Coinfection of Pathogens” (J Med Chem, 2019).

Series [1] relates to Escherichia coli. The experiment in a line: Antibacterial activity against Escherichia coli UB1005 measured after 24 hrs. It counts as functional. The note with it: UB1005, 24 h. In a few lines: (§1)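 Broth microdilution adapted from NCCLS. Mid-log bacteria were diluted in MHB to a final (0.5–1) × 10^5 CFU mL−1. Peptides were serially diluted in 0.2% BSA and mixed with an equal volume of cells. After 24 h at 37 °C, MIC was read at A492 as the lowest concentration inhibiting 95% of growth. At least three independent experiments, each with three technical replicates.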

Series [2] deals with Salmonella typhimurium. Kind of series: Antibacterial activity against Salmonella typhimurium ATCC 14028 measured after 24 hrs. The note with it: Salmonella enterica, ATCC 14028, 24 h. It counts as functional, Salmonella enterica subsp. enterica serovar Typhimurium. An outline of the steps: as §1
Series [3] has as its system Staphylococcus aureus. Kind of series: Antibacterial activity against methicillin-resistant Staphylococcus aureus ATCC 43300 measured after 24 hrs. It counts as functional. The note with it: ATCC 43300, 24 h. An outline of the steps:
(§2)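 Broth microdilution modified from NCCLS. Mid-log bacteria at (0.5–1) × 10^5 CFU mL−1 in MHB, mixed with peptides serially diluted in 0.2% BSA. Incubated 24 h at 37 °C, read at A492. MIC taken as lowest concentration giving 95% growth inhibition. At least three independent experiments, each with three technical replicates.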

Series [4] is described as follows: Antibacterial activity against Salmonella pullorum ATCC 7913 measured after 24 hrs. It counts as functional, Salmonella enterica subsp. enterica serovar Pullorum. The note with it: Salmonella enterica, ATCC 7913, 24 h. In a few lines: as §1
Series [5] concerns Pseudomonas aeruginosa. The experiment in a line: Antibacterial activity against Pseudomonas aeruginosa ATCC 27853 measured after 24 hrs. It counts as functional. The settings on record: ATCC 27853, 24 h. In a few lines:
as §1

Series [6] deals with Staphylococcus aureus. The experiment in a line: Antibacterial activity against Staphylococcus aureus ATCC 29213 measured after 24 hrs. The settings on record: ATCC 29213, 24 h. It counts as functional. An outline of the steps: as §2
For series [7], the system named is Candida albicans. The experiment in a line: Antifungal activity against Candida albicans cgmcc2.2086 measured after 48 hrs by broth microdilution method. The settings on record: cgmcc2.2086, 48 h. The series is classed as functional. In a few lines:
(§3)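 Modified CLSI M27-A2 microdilution. Yeast colonies were diluted in MOPS-buffered RPMI 1640 to a final (0.5–1) × 10^3 CFU mL−1 and mixed with an equal volume of peptide serially diluted in 0.2% BSA. After 48 h at 28 °C, MIC was read at A492 as the lowest concentration inhibiting 95% of growth. At least three independent experiments, each with three technical replicates.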

Series [8] concerns Candida parapsilosis. Kind of series: Antifungal activity against Candida parapsilosis cgmcc2.3989 measured after 48 hrs by broth microdilution method. It counts as functional. The note with it: Lodderomyces parapsilosis, cgmcc2.3989, 48 h. An outline of the steps:
as §3

In series [9] the test system is Erythrocyte. The experiment in a line: Hemolytic activity in human RBC measured after 1 hr. It counts as ADME, cell-based. In a few lines: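 Fresh healthy-donor human erythrocytes at ~1% (v/v) in PBS pH 7.4, mixed 1:1 with peptide (1–128 µM), 1 h at 37 °C. After centrifugation at 1000×g, supernatant hemoglobin read at 576 nm. Untreated cells set 0% and 0.1% Triton X-100 set 100%. MHC defined as the concentration giving >10% hemolysis. Three or more independent experiments, triplicates.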

The subject of series [10] is Escherichia coli. The experiment in a line: Antibacterial activity against Escherichia coli ATCC 25922 measured after 18 to 24 hrs in presence of NaCl. The series is classed as functional.
The subject of series [11] is Escherichia coli. The experiment in a line: Antibacterial activity against Escherichia coli ATCC 25922 measured after 18 to 24 hrs in presence of MgCl2. The series is classed as functional.
In series [12] the test system is Escherichia coli. The experiment in a line: Antibacterial activity against Escherichia coli ATCC 25922 measured after 18 to 24 hrs in presence of ZnCl2. It counts as functional.
Series [13] deals with Escherichia coli. Kind of series: Antibacterial activity against Escherichia coli ATCC 25922 measured after 18 to 24 hrs in presence of NH4Cl. The series is classed as functional.
Series [14] concerns Staphylococcus aureus. Kind of series: Antibacterial activity against Staphylococcus aureus ATCC 29213 measured after 18 to 24 hrs in presence of CaCl2. The series is classed as functional.
For series [15], the system named is Candida albicans. Kind of series: Antifungal activity against Candida albicans cgmcc2.2086 measured after 48 hrs in presence of KCl by broth microdilution method. The series is classed as functional. The note with it: cgmcc2.2086, 48 h.
Series [16] has as its system Candida albicans. The experiment in a line: Antifungal activity against Candida albicans cgmcc2.2086 measured after 48 hrs in presence of CaCl by broth microdilution method. The settings on record: cgmcc2.2086, 48 h. It counts as functional.
Series [17] can be described thus: Therapeutic index, ratio of MHC10 for hemolytic activity in human RBC to MIC95 against Candida parapsilosis cgmcc2.3989. The settings on record: human red blood cells (erythrocytes), read-out: TI. The series is classed as toxicity. In a few lines: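 Therapeutic index = MHC divided by MIC. MHC is the lowest concentration giving >10% lysis of human RBC (1 h, 37 °C, 1-128 µM, A576). MIC is 95% growth inhibition by broth microdilution: bacteria in MHB 24 h at 37 °C; Candida in MOPS-buffered RPMI 1640 at (0.5–1) × 10^3 CFU mL−1, 48 h at 28 °C.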

Series [18] concerns Escherichia coli. Kind of series: Bactericidal activity against Escherichia coli ATCC 25922 incubated for 24 hrs followed by replating on agar plate and measured after overnight incubation. It counts as functional. The settings on record: ATCC 25922, 24 h, read-out: MBC>99.9. An outline of the steps: (§4)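 After the 24 h, 37 °C MHB microdilution (0.5–1 × 10^5 CFU mL−1 inoculum, peptides diluted in 0.2% BSA), 50 μL from each well was plated on agar and incubated overnight. MBC was taken as the lowest concentration killing >99.9% of cells. Three or more independent experiments, each with triplicate technical replicates.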

Series [19] deals with Escherichia coli. Kind of series: Bactericidal activity against Escherichia coli K88 incubated for 24 hrs followed by replating on agar plate and measured after overnight incubation. It counts as functional. The note with it: K88, 24 h, read-out: MBC>99.9. In a few lines: (§5)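 Mid-log bacteria diluted in MHB to (0.5–1) × 10^5 CFU/mL and mixed 1:1 with peptide serially diluted in 0.2% BSA. After 24 h at 37 °C, 50 μL of each mixture was plated on agar and incubated overnight. MBC taken as the lowest concentration killing >99.9% of cells. At least three independent experiments, each with three technical replicates.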

In series [20] the test system is Escherichia coli. The experiment in a line: Bactericidal activity against Escherichia coli 078 incubated for 24 hrs followed by replating on agar plate and measured after overnight incubation. The note with it: Escherichia coli, 078, 24 h; read-out: MBC>99.9. The series is classed as functional. An outline of the steps: as §4
Series [21] concerns Salmonella typhimurium. The experiment in a line: Bactericidal activity against Salmonella typhimurium C7731 incubated for 24 hrs followed by replating on agar plate and measured after overnight incubation. The series is classed as functional, Salmonella enterica subsp. enterica serovar Typhimurium. The note with it: Salmonella enterica, C7731, 24 h; read-out: MBC>99.9. In a few lines: as §5

For the substance H-AAKIILNPKFR-NH2, the MIC95 in series [1], in series [2], in series [3], in series [4], in series [5] and in series [6] was above 128 µM in each case. Besides, the MIC95 in series [7], in series [8], in [10], in series [11], in [12] and in [13] was above 128 µM in each case. Moreover, the MIC95 in series [14], in series [15] and in series [16] was above 128 µM throughout. The MHC10 in series [9] is above 128 µM. Moreover, the selectivity ratio in series [17] was determined as 2.

In the case of H-AARIILRDRFR-NH2, the MIC95 in series [1], in [2], in [3], in series [4], in [5] and in [6] was above 128 µM each time. In addition, the MIC95 in series [7], in series [8], in series [10], in series [11], in series [12] and in series [13] was above 128 µM throughout. Moreover, the MIC95 in series [14], in series [15] and in series [16] was above 128 µM in each case. In addition, the MHC10 in [9] is above 128 µM. The selectivity ratio in series [17] came to 2.

On to H-AARIILRNRFR-NH2, for which the MIC95 was 16 µM in series [1]; 32 µM in series [2]; above 128 µM in [3]; 16 µM in series [4]; above 128 µM in [5]; above 128 µM in [6]. Besides, the MIC95 is above 128 µM in series [7]; above 128 µM in [8]; 128 µM in series [10]; 128 µM in series [11]; 32 µM in series [12]; 16 µM in series [13]. Besides, the MIC95 in series [14], in series [15] and in series [16] was above 128 µM throughout. Also, the MBC is 64 µM in [18], 64 µM in series [19], 32 µM in [20] and 128 µM in series [21]. The substance further showed an MHC10 in series [9] above 128 µM. Further, the selectivity ratio in series [17] came to 2.

For the substance H-AARIILRPRFR-NH2, the MIC95 in [1] is 8 µM; in series [2], 16 µM; in [3] it was above 128 µM; in [4], 16 µM; in series [5], above 128 µM; in series [6] it was above 128 µM. For the same substance, the MIC95 in [7] was above 128 µM; in series [8], above 128 µM; in series [10], 128 µM; in series [11], 64 µM; in series [12], 32 µM; in series [13] it was 16 µM. Besides, the MIC95 in series [14], in series [15] and in [16] was above 128 µM each time. The MBC is 32 µM in series [18], 32 µM in series [19], 16 µM in series [20] and 32 µM in [21]. In addition, the MHC10 in series [9] is above 128 µM. For the same substance, the selectivity ratio in [17] turned out to be 2.
